This is an account of results in ChEMBL document CHEMBL1154630, “Discovery of colon tumor cell growth inhibitory agents through a combinatorial approach” (Eur J Med Chem, 2010).

Assay [1] deals with T1, cGMP-inhibited 3',5'-cyclic phosphodiesterase 3A (Homo sapiens, UniProt Q14432). The assay can be described thus: Inhibition of human recombinant PDE3A at 50 uM by fluorescence polarization assay using cGMP as substrate. On the technique in general: In fluorescence polarisation assays a small probe gives low polarisation when free and higher when bound to something large.

Assay [2] addresses T1, cGMP-inhibited 3',5'-cyclic phosphodiesterase 3A. The assay can be described thus: Inhibition of human recombinant PDE3A at 50 uM by fluorescence polarization assay using cAMP as substrate.
Assay [3] has as its system HT-29. The assay can be described thus: Cytotoxicity against human HT-29 cells at 50 uM after 72 hrs by celltiter glo assay. Type of assay: functional. Particulars: HT-29, 72 h, read-out: GI. In outline: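 HT-29 cells in RPMI 1640 plus 5% FBS, cultures >95% viable by Trypan blue. Seeded at 5000 cells/well and incubated 18–24 h, then exposed to a single 50 μM screening dose in triplicate. Live cells measured by CellTiter-Glo luminescent ATP assay at 72 h; percent growth inhibition reported.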
(In general: Cellular ATP, detected with luciferase, serves as a proxy for viable cell number.)

Assay [4] concerns HT-29. The assay can be described thus: Cytotoxicity against human HT-29 cells after 72 hrs by celltiter glo assay. It is filed as functional, cell-based. Particulars: HT-29, 72 h. In outline:
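HT-29 cells grown in RPMI 1640 with 5% FBS, used only at >95% viability (Trypan blue). 5000 cells/well, left 18–24 h before treatment. Viability read by CellTiter-Glo luminescence (ATP content) 72 h after treatment. IC50 from 8 concentrations, at least four replicates each, fitted to a four-parameter logistic equation.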

In assay [5] the target is T1, cGMP-inhibited 3',5'-cyclic phosphodiesterase 3A. The assay can be described thus: Inhibition of human recombinant PDE3A by fluorescence polarization assay using cGMP as substrate.
For assay [6] the target is unchanged. The assay can be described thus: Inhibition of human recombinant PDE3A by fluorescence polarization assay using cAMP as substrate.
In assay [7] the target is Baculoviral IAP repeat-containing protein 5 (Homo sapiens, UniProt O15392). Description: Inhibition of survivin.

pIC50, pKd: −log10 of the molar value.

In general, inhibition refers to the relative decrease from the control value, in per cent. A word on the pIC50: it is the IC50 on a negative log10 scale, so that one unit is a factor of ten. The pKd is the Kd on a negative log10 scale, so that one unit is a factor of ten. A lower pKd goes with a high Kd.

T1 sequence (Q14432 whole entry): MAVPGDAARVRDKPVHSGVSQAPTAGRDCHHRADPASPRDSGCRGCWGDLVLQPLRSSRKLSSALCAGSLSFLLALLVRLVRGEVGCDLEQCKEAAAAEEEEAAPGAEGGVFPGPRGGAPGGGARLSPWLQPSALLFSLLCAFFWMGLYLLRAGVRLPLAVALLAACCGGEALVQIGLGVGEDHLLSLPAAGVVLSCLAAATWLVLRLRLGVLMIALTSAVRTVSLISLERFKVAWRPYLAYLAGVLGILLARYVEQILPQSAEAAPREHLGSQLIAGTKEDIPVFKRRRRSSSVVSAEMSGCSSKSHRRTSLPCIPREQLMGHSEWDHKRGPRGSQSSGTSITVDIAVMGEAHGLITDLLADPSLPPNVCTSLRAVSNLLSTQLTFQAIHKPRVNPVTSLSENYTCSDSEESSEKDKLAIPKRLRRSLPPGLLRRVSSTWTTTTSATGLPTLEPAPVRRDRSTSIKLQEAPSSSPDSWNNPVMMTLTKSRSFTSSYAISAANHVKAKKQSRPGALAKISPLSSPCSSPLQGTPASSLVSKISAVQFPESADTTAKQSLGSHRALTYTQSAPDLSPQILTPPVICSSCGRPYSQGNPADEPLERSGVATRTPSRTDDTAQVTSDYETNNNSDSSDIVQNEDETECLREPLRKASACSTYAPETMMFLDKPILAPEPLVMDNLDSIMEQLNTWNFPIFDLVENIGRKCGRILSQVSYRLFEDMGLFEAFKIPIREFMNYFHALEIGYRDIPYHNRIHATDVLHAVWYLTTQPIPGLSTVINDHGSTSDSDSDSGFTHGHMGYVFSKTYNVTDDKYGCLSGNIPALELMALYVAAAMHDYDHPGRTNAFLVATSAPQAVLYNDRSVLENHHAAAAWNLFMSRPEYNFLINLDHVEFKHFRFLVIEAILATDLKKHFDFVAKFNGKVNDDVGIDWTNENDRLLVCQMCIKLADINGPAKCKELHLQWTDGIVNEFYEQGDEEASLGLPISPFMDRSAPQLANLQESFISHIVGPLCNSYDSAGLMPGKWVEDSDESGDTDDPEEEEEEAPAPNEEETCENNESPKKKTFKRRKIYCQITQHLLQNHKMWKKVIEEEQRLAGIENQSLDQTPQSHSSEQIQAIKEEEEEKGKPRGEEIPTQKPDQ
Sequence of Baculoviral IAP repeat-containing protein 5 (O15392 whole entry): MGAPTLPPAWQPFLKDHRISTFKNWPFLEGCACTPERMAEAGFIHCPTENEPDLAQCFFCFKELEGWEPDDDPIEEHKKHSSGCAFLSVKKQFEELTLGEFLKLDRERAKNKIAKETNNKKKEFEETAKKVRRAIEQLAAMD

For `N#Cc1c(-c2cccc(Cl)c2)cc(-c2ccc(Br)cc2)[nH]c1=N`, the inhibition in assay [1] was determined as 13%; in assay [2] it was 10%. Moreover, the inhibition of growth at 50 µM with HT-29 [3] came out at 7%.

Take `COc1ccc(-c2cc(-c3ccsc3)[nH]c(=O)c2C#N)cc1`: the values for the inhibition in assay [1] and in assay [2] were 0% and 8%, respectively. In addition, the inhibition of growth at 50 µM in the assay with HT-29 [3] was -20%.

For the compound `COc1ccc(OC)c(-c2cc(-c3ccc(Br)cc3)[nH]c(=O)c2C#N)c1`, the values for the inhibition in assay [1] and in assay [2] were 17% and 8%, respectively. Moreover, in the assay on HT-29 [3], the inhibition of growth at 50 µM amounted to 33%.

For `N#Cc1c(-c2ccc(Cl)cc2)cc(-c2ccsc2)[nH]c1=N`, the figures for the inhibition in assay [1] and in assay [2] were 45% and 28%, respectively. In the assay on HT-29 [3], the inhibition of growth at 50 µM amounted to 65%.

Regarding `N#Cc1c(-c2ccccc2O)cc(-c2ccc(Br)cc2)[nH]c1=O`, the results for the inhibition in assay [1] and in assay [2] were 28% and 10%, respectively. Besides, the negative-log IC50 (pIC50) in the assay with HT-29 [4] is 4.68. Further, in the assay with HT-29 [3], the inhibition of growth at 50 µM was determined as 94%.

For the compound `N#Cc1c(-c2ccsc2)cc(-c2ccccc2)[nH]c1=N`, the inhibition in assay [1] is 0%; in assay [2], 4%. For the same compound, the inhibition of growth at 50 µM with HT-29 [3] came to 25%.

For `N#Cc1c(-c2ccccc2O)cc(-c2ccsc2)[nH]c1=O`, the inhibition in assay [1] was 37%; in assay [2] it was 21%. The compound further had a pIC50 with HT-29 [4] of 4.34. Moreover, the inhibition of growth at 50 µM in the assay with HT-29 [3] was determined as 79%.

`COc1ccc(-c2cc(-c3ccc(Br)cc3)[nH]c(=N)c2C#N)c(OC)c1`: the values for the inhibition in assay [1] and in assay [2] were 70% and 25%, respectively. In addition, in the assay with HT-29 [3], the inhibition of growth at 50 µM turned out to be 2%.

As to `N#Cc1c(-c2ccccc2O)cc(-c2ccccc2Br)[nH]c1=N`, the inhibition amounted to 40% in assay [1] and 20% in assay [2]. Besides, in the assay on HT-29 [3], the inhibition of growth at 50 µM amounted to 28%.

In the case of `N#Cc1c(-c2ccccc2O)cc(-c2ccc(Br)cc2)[nH]c1=N`, the inhibition was 27% in assay [1] and 22% in assay [2]. Besides, in the assay with HT-29 [3], the inhibition of growth at 50 µM is 23%.

Take `CCOc1ccc(-c2cc(-c3ccsc3)[nH]c(=N)c2C#N)cc1`: the inhibition worked out at 80% in assay [1] and 55% in assay [2]. The inhibition of growth at 50 µM in the assay with HT-29 [3] is -10%. For the same compound, the negative-log IC50 (pIC50) in assay [5] is 4.87; in assay [6] it was 4.88.

On to `COc1ccc(OC)c(-c2cc(-c3ccc(Br)cc3)[nH]c(=N)c2C#N)c1`, for which the inhibition in assay [1] and in assay [2] was 20% throughout. In addition, the pIC50 in the assay on HT-29 [4] was 5.40. For the same compound, the inhibition of growth at 50 µM with HT-29 [3] came out at 95%.

`N#Cc1c(-c2ccsc2)cc(-c2ccccc2)[nH]c1=O`: the inhibition in assay [1] amounted to 9%; in assay [2] it was 7%. The inhibition of growth at 50 µM in the assay with HT-29 [3] is -10%.

For `N#Cc1c(-c2ccccc2Cl)cc(-c2ccc(Br)cc2)[nH]c1=N`, the figures for the inhibition in assay [1] and in assay [2] were 47% and 36%, respectively. In the assay on HT-29 [3], the inhibition of growth at 50 µM was -16%.

In the case of `N#Cc1c(-c2ccccc2O)cc(-c2ccsc2)[nH]c1=N`, the inhibition in assay [1] worked out at 26%; in assay [2], 21%. Also, the inhibition of growth at 50 µM with HT-29 [3] was 44%.

As to `CCOc1ccc(-c2cc(-c3ccsc3)[nH]c(=O)c2C#N)cc1`, the inhibition was found to be 0% in assay [1] and 7% in assay [2]. In the assay with HT-29 [3], the inhibition of growth at 50 µM is -1%.

Turning to `N#Cc1c(-c2cccc(Cl)c2)cc(-c2ccccc2)[nH]c1=N`, the inhibition in assay [1] stood at 20%; in assay [2], 15%.

With `CCOc1ccccc1-c1cc(-c2ccsc2)[nH]c(=O)c1C#N`, the inhibition stood at 20% in assay [1] and 5% in assay [2]. In the assay on HT-29 [4], this compound gave a pIC50 of 5.90. Moreover, in the assay on HT-29 [3], the inhibition of growth at 50 µM amounted to 80%.

Consider `N#Cc1c(-c2ccccc2O)cc(-c2cccc(Br)c2)[nH]c1=O`, for which the inhibition in assay [1] came out at 45%; in assay [2], 20%. In addition, in the assay with HT-29 [3], the inhibition of growth at 50 µM is -5%.

Consider `COc1ccccc1-c1cc(-c2ccsc2)[nH]c(=O)c1C#N`, for which the inhibition in assay [1] was determined as 8%; in assay [2], 10%. For the same compound, the inhibition of growth at 50 µM in the assay with HT-29 [3] was found to be 20%.

Take `N#Cc1c(-c2ccc(Cl)cc2)cc(-c2ccsc2)[nH]c1=O`: the inhibition in assay [1] was 14%; in assay [2] it was 5%.

In the case of `CCOc1ccccc1-c1cc(-c2ccsc2)[nH]c(=N)c1C#N`, the inhibition was -10% in assay [1] and 37% in assay [2]. The same compound gave a negative-log IC50 (pIC50) in the assay on HT-29 [4] of 5.22. Moreover, the inhibition of growth at 50 µM with HT-29 [3] stood at 92%.

`COc1ccccc1-c1cc(-c2ccsc2)[nH]c(=N)c1C#N`: the inhibition in assay [2] was found to be 47%. In the assay on HT-29 [4], this compound gave a pIC50 of 4.46. Further, the inhibition of growth at 50 µM in the assay with HT-29 [3] was found to be 78%.

Turning to `N#Cc1c(-c2ccccc2)cc(-c2cc(Br)ccc2O)[nH]c1=O`, the negative logarithm of the Kd (pKd) in assay [7] is 5.24.

`N#Cc1c(-c2ccccc2Cl)cc(-c2ccc(Br)cc2)[nH]c1=O`: the inhibition in assay [1] turned out to be 36%; in assay [2], 18%. Moreover, the inhibition of growth at 50 µM in the assay on HT-29 [3] came to 5%.

`COc1ccc(-c2cc(-c3ccsc3)[nH]c(=N)c2C#N)cc1`: the inhibition in assay [1] stood at 30%; in assay [2] it was 10%. This compound also showed a pIC50 with HT-29 [4] of 5.57. For the same compound, in the assay on HT-29 [3], the inhibition of growth at 50 µM was found to be 75%.

With `N#Cc1c(-c2cccc(Cl)c2)cc(-c2ccc(Br)cc2)[nH]c1=O`, the inhibition in assay [1] amounted to 21%; in assay [2], 8%. In addition, in the assay with HT-29 [3], the inhibition of growth at 50 µM was 7%.

`N#Cc1c(-c2cccc(Cl)c2)cc(-c2ccccc2)[nH]c1=O`: the results for the inhibition in assay [1] and in assay [2] were 24% and 10%, respectively. In addition, the pIC50 with HT-29 [4] is 5.68. The inhibition of growth at 50 µM with HT-29 [3] was 80%.

As to `N#Cc1c(-c2ccccc2O)cc(-c2ccccc2Br)[nH]c1=O`, the inhibition in assay [1] is 50%; in assay [2] it was 34%. In addition, the inhibition of growth at 50 µM in the assay on HT-29 [3] was found to be 22%.

Consider `COc1ccc(-c2cc(-c3ccc(Br)cc3)[nH]c(=O)c2C#N)c(OC)c1`, for which the inhibition in assay [1] was -8%; in assay [2], 2%. Besides, the inhibition of growth at 50 µM in the assay with HT-29 [3] is 0%.

Regarding `N#Cc1c(-c2ccccc2O)cc(-c2cccc(Br)c2)[nH]c1=N`, the inhibition stood at 36% in assay [1] and 18% in assay [2]. Also, the inhibition of growth at 50 µM in the assay on HT-29 [3] is 30%.
